Results on 34 compounds are retold here after ChEMBL document CHEMBL1811824, “Synthesis and evaluation of mansonone F derivatives as topoisomerase inhibitors” (Eur J Med Chem, 2011).

Experiment [1] can be described thus: Antitumor against human CNE2 cells assessed as cell survival after 48 hrs by MTT assay. Type of experiment: functional, cell-based. Particulars: CNE-2, 48 h. The gist of the method: (§1)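 1 × 10^4 cells per well plated and left overnight, then exposed to compound at 0–100 μM for 48 h. Per well, 20 μl of 5 mg/ml MTT added, then incubated 4 h at 37 °C. Untransformed MTT removed, formazan dissolved in DMSO, absorbance read at 570 nm, and IC50 derived. Modified Mosmann method.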

A short description of experiment [2]: Antitumor against human GLC82 cells assessed as cell survival after 48 hrs by MTT assay. Type of experiment: functional, cell-based. To be noted: GLC82, 48 h. The gist of the method: as §1
Experiment [3] addresses T1, DNA topoisomerase 1 (Homo sapiens) (UniProt P11387).
T1 sequence (whole entry): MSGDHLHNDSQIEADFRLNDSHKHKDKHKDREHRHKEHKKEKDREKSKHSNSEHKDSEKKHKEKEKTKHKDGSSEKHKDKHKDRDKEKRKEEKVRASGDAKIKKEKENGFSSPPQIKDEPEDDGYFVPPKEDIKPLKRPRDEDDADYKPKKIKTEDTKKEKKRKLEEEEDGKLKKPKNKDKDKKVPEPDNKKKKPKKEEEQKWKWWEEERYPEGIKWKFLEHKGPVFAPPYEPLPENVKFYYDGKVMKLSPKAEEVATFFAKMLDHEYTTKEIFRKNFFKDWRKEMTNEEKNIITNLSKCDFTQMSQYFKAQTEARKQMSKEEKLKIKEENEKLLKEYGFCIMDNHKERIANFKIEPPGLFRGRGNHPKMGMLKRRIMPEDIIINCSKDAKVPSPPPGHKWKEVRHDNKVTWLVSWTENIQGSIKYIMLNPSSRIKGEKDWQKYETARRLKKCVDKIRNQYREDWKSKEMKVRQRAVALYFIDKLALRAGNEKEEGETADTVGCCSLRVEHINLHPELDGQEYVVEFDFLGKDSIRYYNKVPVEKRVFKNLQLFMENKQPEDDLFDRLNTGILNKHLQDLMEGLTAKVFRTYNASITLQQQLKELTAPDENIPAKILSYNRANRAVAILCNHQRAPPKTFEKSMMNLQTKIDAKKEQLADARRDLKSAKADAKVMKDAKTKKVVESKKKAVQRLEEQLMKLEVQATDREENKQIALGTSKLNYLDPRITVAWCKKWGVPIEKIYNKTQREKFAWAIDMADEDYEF
Briefly: Inhibition of human topoisomerase 1-mediated relaxation of supercoiled pBR322 DNA at 250 uM after 30 mins by agarose gel electrophoresis.

In experiment [4] the target is T2, DNA topoisomerase 2-alpha (Homo sapiens, UniProt P11388). Briefly: Inhibition of human topoisomerase 2 alpha-mediated relaxation of supercoiled pBR322 DNA after 30 mins by agarose gel electrophoresis. The method in brief: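 Compound added at constant solvent volume. Started with 1 U human topo IIα, 30 min at 37 °C. Stopped with sarkosyl/bromophenol blue/glycerol buffer. Read on 1% agarose TAE gel, ethidium-stained, imaged under UV.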

Experiment [5] concerns the target T2, DNA topoisomerase 2-alpha. Briefly: Ratio IC50 of etoposide to IC50 of compound for human topoisomerase 2 alpha. The gist of the method: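 Human topo IIα relaxation of 0.2 μg pBR322 in Tris pH 8.0 buffer with 5 mM ATP, using 1 U enzyme for 30 min at 37 °C, read on agarose gel.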
For experiment [6], the target named is Telomerase reverse transcriptase (Homo sapiens) (UniProt O14746). Briefly: Inhibition of telomerase in human K562 cells at 20 uM using telo TAGGG telomerase PCR ELISA. The format is cell-based. The method in brief: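 TRAP-based kit with non-radioactive ELISA read-out, run on K562 human leukemia cells per the manufacturer's instructions.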
On the technique in general: An ELISA detects its analyte on a solid surface through an enzyme-linked reagent.

The subject of the next experiment is Ehrlich. Briefly: Inhibition of DNA primase in mouse EAC cells assessed as incorporation of [3H]dATP to […] template at 100 uM after 1 hr by scintillation counting. Type of experiment: cell-based. The gist of the method:
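DNA primase isolated from Ehrlich ascites carcinoma cells grown in culture.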

pIC50: −log10 of the molar value. Calls of active or inactive are those of the source. The calls are words filed in the database; no cut-off is given here.

T2 sequence (P11388 whole entry): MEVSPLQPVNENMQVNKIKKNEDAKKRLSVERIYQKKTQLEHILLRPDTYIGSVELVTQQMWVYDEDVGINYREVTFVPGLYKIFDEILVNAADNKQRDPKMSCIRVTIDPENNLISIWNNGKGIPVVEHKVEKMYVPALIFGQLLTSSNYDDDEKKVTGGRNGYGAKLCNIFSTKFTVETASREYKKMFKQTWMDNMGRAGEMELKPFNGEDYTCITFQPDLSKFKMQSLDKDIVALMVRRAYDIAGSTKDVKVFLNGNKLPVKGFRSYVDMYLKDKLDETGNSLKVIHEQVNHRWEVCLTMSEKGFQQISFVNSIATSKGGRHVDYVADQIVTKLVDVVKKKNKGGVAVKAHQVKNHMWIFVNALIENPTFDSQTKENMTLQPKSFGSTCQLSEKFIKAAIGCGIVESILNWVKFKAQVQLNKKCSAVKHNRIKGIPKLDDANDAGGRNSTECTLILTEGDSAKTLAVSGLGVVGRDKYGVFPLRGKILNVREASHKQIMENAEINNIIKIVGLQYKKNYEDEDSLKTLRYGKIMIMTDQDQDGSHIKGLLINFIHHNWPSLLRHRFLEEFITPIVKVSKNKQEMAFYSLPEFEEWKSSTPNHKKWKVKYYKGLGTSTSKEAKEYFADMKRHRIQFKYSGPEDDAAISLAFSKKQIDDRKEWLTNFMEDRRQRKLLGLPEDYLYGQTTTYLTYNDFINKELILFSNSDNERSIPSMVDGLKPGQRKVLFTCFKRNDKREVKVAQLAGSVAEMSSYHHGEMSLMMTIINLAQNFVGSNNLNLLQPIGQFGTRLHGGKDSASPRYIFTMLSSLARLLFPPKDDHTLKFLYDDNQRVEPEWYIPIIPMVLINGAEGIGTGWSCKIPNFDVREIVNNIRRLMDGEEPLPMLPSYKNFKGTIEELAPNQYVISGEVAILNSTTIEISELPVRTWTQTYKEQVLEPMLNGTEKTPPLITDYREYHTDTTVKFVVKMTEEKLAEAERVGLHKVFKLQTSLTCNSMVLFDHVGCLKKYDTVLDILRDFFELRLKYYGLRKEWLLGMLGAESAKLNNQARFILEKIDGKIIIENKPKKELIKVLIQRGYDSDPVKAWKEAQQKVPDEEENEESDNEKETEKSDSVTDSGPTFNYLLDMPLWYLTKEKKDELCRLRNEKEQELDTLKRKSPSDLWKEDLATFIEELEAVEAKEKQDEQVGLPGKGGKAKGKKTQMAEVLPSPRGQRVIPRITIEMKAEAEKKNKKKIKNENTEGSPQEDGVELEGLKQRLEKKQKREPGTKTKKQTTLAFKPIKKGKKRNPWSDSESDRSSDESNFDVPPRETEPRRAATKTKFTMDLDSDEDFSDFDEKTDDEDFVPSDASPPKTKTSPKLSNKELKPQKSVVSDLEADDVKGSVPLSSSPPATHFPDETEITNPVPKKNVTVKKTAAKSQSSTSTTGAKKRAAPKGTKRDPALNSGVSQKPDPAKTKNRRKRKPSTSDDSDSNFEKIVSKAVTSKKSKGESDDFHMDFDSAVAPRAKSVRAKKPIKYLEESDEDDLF
Sequence of Telomerase reverse transcriptase (Homo sapiens) (O14746 whole entry): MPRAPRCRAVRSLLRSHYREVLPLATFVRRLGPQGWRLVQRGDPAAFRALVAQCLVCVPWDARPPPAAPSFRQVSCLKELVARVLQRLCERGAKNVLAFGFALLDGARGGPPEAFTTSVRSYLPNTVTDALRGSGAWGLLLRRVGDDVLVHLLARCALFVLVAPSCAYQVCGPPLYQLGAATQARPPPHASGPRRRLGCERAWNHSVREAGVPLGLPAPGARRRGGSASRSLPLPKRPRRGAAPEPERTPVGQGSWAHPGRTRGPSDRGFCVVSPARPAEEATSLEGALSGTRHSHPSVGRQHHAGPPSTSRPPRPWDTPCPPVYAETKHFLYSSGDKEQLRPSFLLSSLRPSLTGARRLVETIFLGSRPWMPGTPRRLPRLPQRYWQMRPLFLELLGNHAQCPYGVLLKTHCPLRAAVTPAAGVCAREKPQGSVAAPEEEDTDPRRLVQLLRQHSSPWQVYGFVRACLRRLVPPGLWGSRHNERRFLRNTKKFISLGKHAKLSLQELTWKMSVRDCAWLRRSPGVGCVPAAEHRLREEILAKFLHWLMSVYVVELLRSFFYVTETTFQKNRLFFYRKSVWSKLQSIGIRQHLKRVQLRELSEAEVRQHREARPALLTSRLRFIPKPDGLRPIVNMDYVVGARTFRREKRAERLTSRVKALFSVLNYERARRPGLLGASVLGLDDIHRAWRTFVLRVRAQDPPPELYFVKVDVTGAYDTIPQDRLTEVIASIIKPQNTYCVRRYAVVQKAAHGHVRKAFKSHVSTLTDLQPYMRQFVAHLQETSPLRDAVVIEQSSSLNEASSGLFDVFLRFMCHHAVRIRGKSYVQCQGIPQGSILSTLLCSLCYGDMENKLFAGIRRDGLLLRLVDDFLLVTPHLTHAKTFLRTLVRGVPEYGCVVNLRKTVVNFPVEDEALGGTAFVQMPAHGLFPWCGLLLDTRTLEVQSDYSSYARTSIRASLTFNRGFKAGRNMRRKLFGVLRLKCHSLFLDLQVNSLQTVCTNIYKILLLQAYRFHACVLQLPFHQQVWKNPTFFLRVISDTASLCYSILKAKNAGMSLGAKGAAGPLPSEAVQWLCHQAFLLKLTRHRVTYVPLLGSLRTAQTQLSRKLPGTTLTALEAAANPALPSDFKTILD

In the case of `CC1=C(OCC#N)c2ccccc2C(=O)C1=O`, the pIC50 – broadly, −log10 of the IC50, conventionally taken in molar units – in experiment [1] was 4.40; in experiment [2], 4.41.
The corresponding values for `O=C1/C(=N\O)C=C2OCCc3cccc1c32` are less than 4.30 and less than 4.30.
`COc1ccc(C(=O)COC2=C(C)C(=O)C(=O)c3ccccc32)cc1`: the pIC50 was 4.52 in experiment [1] and 4.35 in experiment [2].
For the compound `CC1=COC2=C(C)C(=O)C(=O)c3c(C)ccc1c32` [MANSONONE F], the figures for the pIC50 in experiment [1] and in experiment [2] were 4.56 and 4.81, respectively. For the same compound, in experiment [3], the inhibition (as a rule, the share of the control response that was lost under treatment) is “Active”.
`O=C1C(=O)c2cccc3c2C(=C1Cl)OC=C3c1ccc(F)cc1`: the pIC50 in experiment [1] is 4.56; in experiment [2] it was 4.50. In addition, in experiment [3], the inhibition result is “Active”.
As to `CC1=C(OCC(=O)c2ccc(C)c(C)c2)c2ccccc2C(=O)C1=O`, the pIC50 in experiment [1] and in experiment [2] was less than 4.30 in each case.
Take `O=C1C=C2OCCc3cccc(c32)C1=O`: the pIC50 in experiment [1] is 5.32; in experiment [2], 5.27.
As to `CC1(O)COC2=CC(=O)C(=O)c3cccc1c32` (stereo unspecified), the values for the negative logarithm of the IC50 (pIC50) in experiment [1] and in experiment [2] were 4.76 and 4.72, respectively.
As to `C=CCC1(O)COC2=C(Cl)C(=O)C(=O)c3cccc1c32` (stereo unspecified), the figures for the pIC50 in experiment [1] and in experiment [2] were 5.45 and 5.27, respectively. The inhibition entry in experiment [3] was “Active”.
Regarding `O=C1C=C2OCC(O)(Cc3ccccc3)c3cccc(c32)C1=O` (stereo unspecified), the pIC50 in experiment [4] is 5.31; in experiment [1], 5.35; in experiment [2] it was 5.42. The Ratio IC50 in experiment [5] was found to be 12. For the same compound, the inhibition result in experiment [3] was “Active”.
With `O=C1C(=O)c2cccc3c2C(=C1Cl)OC=C3Cc1ccccc1`, the pIC50 in experiment [1] and in experiment [2] was 4.67 each time. For the same compound, the inhibition entry in experiment [3] is “Active”.
Turning to `O=C1C(=O)c2cccc3c2C(=C1Cl)OCC3(O)c1ccccc1` (stereo unspecified), the negative-log IC50 (pIC50) in experiment [1] is 5.54; in experiment [2] it was 5.25. For the same compound, the inhibition entry in experiment [3] was “Active”.
Turning to `O=C1C(=O)c2cccc3c2C(=C1Cl)OCC3(O)c1ccc(F)cc1` (stereo unspecified), the figures for the pIC50 in experiment [1] and in experiment [2] were 4.87 and 5.01, respectively. Further, in experiment [3], the inhibition result was “Active”.
For the compound `O=C1C=C2OC=C(c3ccccc3)c3cccc(c32)C1=O`, the pIC50 in experiment [1] is 5.04; in experiment [2], 5.43. For the same compound, the inhibition entry in experiment [3] is “Active”.
For the compound `CC(=O)COC1=C(C)C(=O)C(=O)c2ccccc21`, the negative-log IC50 (pIC50) in experiment [1] and in experiment [2] was less than 4.30 in each case.
As for `CC1(O)COC2=C(Cl)C(=O)C(=O)c3cccc1c32` (stereo unspecified), the pIC50 is 5.09 in experiment [1] and 4.95 in experiment [2]. For the same compound, the inhibition entry in experiment [3] is “Active”.
With `CC1(OC(=O)c2ccccc2)COC2=C(Cl)C(=O)C(=O)c3cccc1c32` (stereo unspecified), the pIC50 in experiment [1] is 5.09; in experiment [2] it was 4.96. The inhibition result in experiment [3] is “Active”.
`O=C1C=C2OCC(O)(c3ccccc3)c3cccc(c32)C1=O` (stereo unspecified): the pIC50 is 5.50 in experiment [1] and 5.27 in experiment [2]. In experiment [3], the inhibition entry was “Active”.
`C=CCOC1=C(C)C(=O)C(=O)c2ccccc21`: the pIC50 in experiment [1] and in experiment [2] was less than 4.30 in each case.
On to `CCCC1(O)COC2=C(Cl)C(=O)C(=O)c3cccc1c32` (stereo unspecified), for which the pIC50 is 5.44 in experiment [1] and 5.10 in experiment [2]. In addition, the inhibition result in experiment [3] is “Active”.
In the case of `O=C1C=C2OC=C(c3ccc(F)cc3)c3cccc(c32)C1=O`, the pIC50 was 4.80 in experiment [1] and 5.49 in experiment [2]. The inhibition result in experiment [3] was “Active”.
On to `CC1=C(OCC(=O)c2ccc(Cl)cc2)c2ccccc2C(=O)C1=O`, for which the pIC50 is 4.52 in experiment [1] and less than 4.30 in experiment [2].
On to `O=C1C=C2OCC(O)(c3ccc(F)cc3)c3cccc(c32)C1=O` (stereo unspecified), for which the pIC50 in experiment [1] is 5.01; in experiment [2] it was 5.18. The inhibition result in experiment [3] is “Active”.
For `CC1COC2=CC(=O)C(=O)c3cccc1c32` (stereo unspecified), the pIC50 is 5.73 in experiment [4], 5.69 in experiment [1] and 5.75 in experiment [2]. For the same compound, the Ratio IC50 in experiment [5] is 32. Further, the results for the inhibition (in experiment [6]; in the experiment on Ehrlich) were 22% and 29%, respectively. Also, the inhibition entry in experiment [3] is “inactive”.
On to `c1cc2c3c(cc4nccnc4c3c1)OCC2`, for which the pIC50 in experiment [1] and in experiment [2] was less than 4.30 each time.
With `O=C1C=C2OC=C(Cc3ccccc3)c3cccc(c32)C1=O`, the pIC50 in experiment [1] was 5.19; in experiment [2], 5.54. Also, the inhibition result in experiment [3] is “Active”.
Take `CC[C@@]1(O)C(=O)OCc2c1cc1n(c2=O)Cc2cc3cc(O)ccc3nc2-1` [HYDROXYCAMPTOTHECIN]: the pIC50 in experiment [1] was 5.98; in experiment [2] it was 6.64.
In the case of `CCCC1=COC2=C(Cl)C(=O)C(=O)c3cccc1c32`, the pIC50 is 5.41 in experiment [1] and 5.67 in experiment [2]. Moreover, the inhibition result in experiment [3] is “Active”.
As for `C=CCC1=COC2=C(Cl)C(=O)C(=O)c3cccc1c32`, the pIC50 in experiment [4] is 5.81; in experiment [1] it was 5.28; in experiment [2], 5.42. Besides, in experiment [5], the Ratio IC50 was found to be 39. In experiment [3], the inhibition entry was “Active”.
Turning to `O=C1C(=O)c2cccc3c2C(=C1Cl)OC=C3c1ccccc1`, the pIC50 in experiment [1] was 4.48; in experiment [2], 4.40. For the same compound, the inhibition result in experiment [3] is “Active”.
Regarding `O=C1C=C2OCCc3cccc(c32)/C1=N/O`, the values for the pIC50 in experiment [1] and in experiment [2] were 5.24 and 4.37, respectively.
With `c1ccc(-c2nc3cc4c5c(cccc5c3o2)CCO4)cc1`, the pIC50 in experiment [1] and in experiment [2] was less than 4.30 each time.
For the compound `c1ccc2nc3c(cc4c5c(cccc53)CCO4)nc2c1`, the pIC50 in experiment [1] and in experiment [2] was less than 4.30 each time.
For `O=C1C(=O)c2cccc3c2C(=C1Cl)OCC3(O)Cc1ccccc1` (stereo unspecified), the pIC50 in experiment [1] is 5.20; in experiment [2] it was 5.56. Further, in experiment [3], the inhibition entry is “Active”.
